Reference: ChEMBL document CHEMBL4828720, “Macrocyclic Immunoproteasome Inhibitors as a Potential Therapy for Alzheimer's Disease” (J Med Chem, 2021)

How the values were obtained:
[1] = target: T1, Proteasome subunit beta type-9 (Homo sapiens, UniProt P28065); experiment: Inhibition of human 20S proteasome LMP2 using Ac-PAL-AMC as fluorogenic substrate measured every minute for 1 hr by fluorescence assay
T1 sequence (P28065 whole entry): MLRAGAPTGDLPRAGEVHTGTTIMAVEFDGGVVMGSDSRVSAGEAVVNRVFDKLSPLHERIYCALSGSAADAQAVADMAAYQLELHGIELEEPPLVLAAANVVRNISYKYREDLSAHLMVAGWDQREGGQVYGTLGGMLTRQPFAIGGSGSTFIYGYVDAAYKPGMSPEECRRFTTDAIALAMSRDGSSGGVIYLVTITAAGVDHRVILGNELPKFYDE
Method in brief: (§1)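 Preincubated 1 h with inhibitor at 3-10,000 nM (8 concentrations). Substrates at 100 μM: Ac-PAL-AMC (LMP2), Ac-nLPnLD-AMC (Y), Ac-ANW-AMC (LMP7). Ac-WLA-AMC (X) at 20 μM. AMC fluorescence (360/460 nm) read each minute for 1 h; 3 replicates.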

[2] = target: T2, Proteasome subunit beta type-8 (Homo sapiens, UniProt P28062); experiment: Inhibition of human 20S proteasome LMP7 using Ac-ANW-AMC as fluorogenic substrate measured every minute for 1 hr by fluorescence assay
T2 sequence (P28062 whole entry): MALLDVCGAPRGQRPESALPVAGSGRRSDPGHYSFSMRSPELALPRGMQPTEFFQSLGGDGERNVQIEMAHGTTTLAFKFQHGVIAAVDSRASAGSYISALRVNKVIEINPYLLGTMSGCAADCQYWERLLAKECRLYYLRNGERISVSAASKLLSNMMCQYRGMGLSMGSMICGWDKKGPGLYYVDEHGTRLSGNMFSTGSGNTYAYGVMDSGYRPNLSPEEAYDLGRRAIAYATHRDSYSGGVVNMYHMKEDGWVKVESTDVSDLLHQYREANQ
Method in brief: as §1, with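 “Purified human 20S constitutive or immunoproteasome, 50 ng in 20 mM Tris-HCl, 0.5 mM EDTA, 0.035% SDS, pH 8.0. Preincubated” for “Preincubated”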

[3] = Inhibition of human 20S proteasome X using Ac-WLA-AMC as fluorogenic substrate measured every minute for 1 hr by fluorescence assay
Method in brief: as §1, with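 “Purified human 20S constitutive or immunoproteasome, 50 ng in 20 mM Tris-HCl, 0.5 mM EDTA, 0.035% SDS, pH 8.0. Preincubated” for “Preincubated”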

[4] = Inhibition of human 20S proteasome Y using Ac-nLPnLD-AMC as fluorogenic substrate measured every minute for 1 hr by fluorescence assay; method in brief: as §1
[5] = target: T1, Proteasome subunit beta type-9; experiment: Inhibition of human 20S proteasome LMP2 activity in human RPMI-8226 cells using Ac-PAL-AMC as fluorogenic substrate incubated for 72 hrs by fluorescence assay; type: cell-based
[6] = target: T1, Proteasome subunit beta type-9; experiment: Inhibition of human 20S proteasome LMP2 activity in human RPMI-8226 cells overexpressing ABCB1 using Ac-PAL-AMC as fluorogenic substrate incubated for 72 hrs by fluorescence assay; type: cell-based
Homo sapiens = species on record: Homo sapiens; experiment: Selectivity index, ratio of IC50 for inhibition of human 20S proteasome LMP2 activity in human RPMI-8226 cells overexpressing ABCB1 to IC50 for inhibition of human 20S proteasome LMP2 activity in human RPMI-8226 cells; type: cell-based
Method in brief: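 Carfilzomib-resistant RPMI 8226/ABCB1 line, kept drug-free for two weeks, alongside parental RPMI 8226. Cells exposed to varying inhibitor concentrations for 72 h, n=3 per concentration. Lysates (5 μg protein, pH 8.0 Tris/EDTA/0.035% SDS buffer) read with 100 μM Ac-PAL-AMC at ex 360/em 460 nm every minute for 1 h. IC50 from curve fitting, mean ± SD.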

Row | SMILES | IC50 [1] | IC50 [2] | IC50 [3] | IC50 [4] | IC50 [5] | IC50 [6] | Ratio IC50 (Homo sapiens)
1 | CC(C)C[C@H](NC(=O)[C@@H]1COCCCCCCCC(=O)N2CCC[C@H]2C(=O)N1)C(=O)[C@@]1(C)CO1 | 158 nM | > 10000 nM | > 10000 nM | – | – | – | –
2 | CC(C)C[C@H](NC(=O)[C@@H]1COCCCCCC(=O)N2CCC[C@H]2C(=O)N1)C(=O)[C@@]1(C)CO1 | 413 nM | > 10000 nM | 1080 nM | 1500 nM | 35.8 nM | 147 nM | 4.1
3 | C[C@]1(C(=O)[C@H](CC2CCCCC2)NC(=O)[C@@H]2COCCCCCC(=O)N3CCC[C@H]3C(=O)N2)CO1 | 523 nM | 5770 nM | > 10000 nM | – | – | – | –
4 | CC(C)C[C@H](NC(=O)[C@@H]1COCCCCCCC(=O)NCC(=O)N2CCC[C@H]2C(=O)N1)C(=O)[C@@]1(C)CO1 | 65.6 nM | > 10000 nM | > 10000 nM | – | > 10000 nM | > 10000 nM | –
5 | CC(C)C[C@H](NC(=O)[C@@H]1Cc2ccc(cc2)OCCCCCCCCC(=O)N2CCC[C@H]2C(=O)N1)C(=O)[C@@]1(C)CO1 | 414 nM | 342 nM | 5000 nM | 414 nM | – | – | –
6 | C[C@]1(C(=O)[C@H](CC2CCCCC2)NC(=O)[C@@H]2Cc3ccc(cc3)OCCCCCCCC(=O)N3CCC[C@H]3C(=O)N2)CO1 | 168 nM | 2690 nM | 5000 nM | – | – | – | –
7 | CC(C)C[C@H](NC(=O)[C@@H]1COCCCCCC(=O)N2C[C@H](F)C[C@H]2C(=O)N1)C(=O)[C@@]1(C)CO1 | 2130 nM | > 10000 nM | > 10000 nM | > 10000 nM | – | – | –
8 | CC(C)C[C@H](NC(=O)[C@@H]1Cc2ccc(cc2)OCCCCCCC(=O)N2CCC[C@H]2C(=O)N1)C(=O)[C@@]1(C)CO1 | 423 nM | > 10000 nM | > 10000 nM | – | – | – | –
9 | CC(C)C[C@H](NC(=O)[C@@H]1COCCCCCC(=O)N2CC(F)(F)C[C@H]2C(=O)N1)C(=O)[C@@]1(C)CO1 | 238 nM | > 10000 nM | > 10000 nM | – | – | – | –
10 | CC(C)C[C@H](NC(=O)[C@H](Cc1ccccc1)NC(=O)[C@@H]1CCCN1C(=O)CNC(=O)c1cnccn1)C(=O)[C@@]1(C)CO1 | – | – | > 10000 nM | – | – | – | –
11 | CC(C)C[C@H](NC(=O)[C@@H]1COCCCCCC(=O)N2CCC[C@@]2(C)C(=O)N1)C(=O)[C@@]1(C)CO1 | 4580 nM | > 10000 nM | > 10000 nM | – | – | – | –
12 | CC(C)C[C@H](NC(=O)[C@@H]1COCCCCCC(=O)N2CC[C@H]2C(=O)N1)C(=O)[C@@]1(C)CO1 | 261 nM | > 10000 nM | > 10000 nM | – | – | – | –
13 | C[C@]1(C(=O)[C@H](Cc2ccccc2)NC(=O)[C@@H]2COCCCCCC(=O)N3CCC[C@H]3C(=O)N2)CO1 | 251 nM | > 10000 nM | > 10000 nM | – | – | – | –
14 | CC(C)C[C@H](NC(=O)[C@@H]1COCCCCCC(=O)N2CCCC[C@H]2C(=O)N1)C(=O)[C@@]1(C)CO1 | 1240 nM | > 10000 nM | > 10000 nM | – | – | – | –
15 | CC(=O)NCC(=O)N1CCC[C@H]1C(=O)N[C@@H](Cc1ccccc1)C(=O)N[C@@H](CC(C)C)C(=O)[C@@]1(C)CO1 | – | – | > 10000 nM | – | – | – | –
16 | CC(C)C[C@H](NC(=O)[C@@H]1COCCCCCC(=O)NCC(=O)N2CCC[C@H]2C(=O)N1)C(=O)[C@@]1(C)CO1 | 69.4 nM | > 10000 nM | > 10000 nM | – | > 10000 nM | > 10000 nM | –
17 | CC(C)C[C@H](NC(=O)[C@@H]1COCCCCCCC(=O)N2CCC[C@H]2C(=O)N1)C(=O)[C@@]1(C)CO1 | 563 nM | > 10000 nM | 4640 nM | – | – | – | –
18 | CC(C)C[C@H](NC(=O)[C@@H]1Cc2ccc(cc2)OCCCCCCCC(=O)N2CCC[C@H]2C(=O)N1)C(=O)[C@@]1(C)CO1 | 129 nM | 1520 nM | 4770 nM | 715 nM | 33.9 nM | 161 nM | 4.7
